A selection: hits, their analogues and other compounds. The true share with any hit is near 3.7%.
EBI2 block = EBI2 receptor antagonists, beta-arrestin recruitment, primary screen, cell-based, luminescence, 7a,25-OHC stimulation, uHTS; 360,000 tested, 0.81% active; AID 651636, 2012; inhibition, % at 5 µM; 7a,25-OHC stimulated; G-protein coupled receptor 183 (Homo sapiens), P32249; in the data active means inhibition above about 38%;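 further: enzyme fragment complementation signal reports receptor beta-arrestin coupling in cells; 0% = agonist plus DMSO wells and 100% = wells without agonist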
MC4R ag barr = MC4R agonists recruiting beta-arrestin, primary screen, cell-based, luminescence, agonist arm of biased-ligand search. Melanocortin receptor 4 (Homo sapiens), P32245. U2OS MC4R beta-arrestin complementation; percent of melanotan II response, DMSO zero. activation, % at 8.9 µM. 360,000 tested, 0.98% active. AID 540308, 2011;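 active means activation above a per-plate cutoff, the mean activation of sample wells on that plate plus 3 SD, cut at about 8% in these data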
Target sequence (P32245 whole entry, looked up): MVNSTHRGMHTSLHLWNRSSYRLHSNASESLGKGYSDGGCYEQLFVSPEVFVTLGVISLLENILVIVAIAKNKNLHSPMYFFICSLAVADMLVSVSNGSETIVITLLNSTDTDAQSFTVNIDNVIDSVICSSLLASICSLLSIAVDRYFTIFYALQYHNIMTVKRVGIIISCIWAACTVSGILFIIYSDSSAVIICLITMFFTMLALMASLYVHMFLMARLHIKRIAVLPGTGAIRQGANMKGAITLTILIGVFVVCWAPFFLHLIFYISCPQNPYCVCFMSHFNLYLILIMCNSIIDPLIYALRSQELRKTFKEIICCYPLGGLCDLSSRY
MC4R antagonist = MC4R antagonists of cAMP signaling, primary screen, cell-based, TR-FRET, antagonist arm of biased-ligand search; 360,000 tested, 0.48% active; inhibition, % at 6.5 µM; Melanocortin receptor 4 (Homo sapiens), P32245; MC4R-expressing cells, MTII-stimulated cAMP, LANCE TR-FRET; AID 540295, 2011;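 active means inhibition above its plate's cutoff, the mean of tested wells on that plate plus 3 SD, cut at about 29% in these data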;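 further: 0% = Melanotan II alone and 100% = Melanotan II plus saturating MCL0020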
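system = U2OS cells with stable human MC4R expression | also added = Melanotan II challenge after compound preincubation | dosing = one concentration, 6.5 µM nominal | incubation = compound 30 min, challenge 1 h, detection 1 h | measured by = TR-FRET with Eu-cAMP and labeled anti-cAMP, 671 nm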
Myeloid diff MLP = induction of myeloid progenitor differentiation, primary screen, cell-based, flow cytometry, MLPCN library; 360,000 tested, 1% active; ER-HoxA9 myeloid progenitors, lysozyme-GFP differentiation; calls only at 10 µM;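 active means normalized GFP-positive differentiation at or above the plate's own cutoff, the solvent-only control mean plus 3 SD; inconclusive means no clear call, values can overlap the other calls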;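 further: cells exposed to compound for four days before flow analysis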
Granule exo inh = LAMP-1 surface exposure blockers, TALL-104 cells – cell-based, flow cytometry, MLPCN library, primary screen | TALL-104 LAMP-1 surface exposure; cells stimulated with thapsigargin and PMA | inhibition, % at 10 µM | 360,000 tested, 0.66% active | AID 651702, 2012;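 active means inhibition above about 55%, limit read from the data; inconclusive means no clear call, values can overlap the other calls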
cAMP nonselect = nonselective cAMP signaling inhibitors, parental cells, counter-screen for MC4R biased antagonist project, cell-based, TR-FRET, U2OS, forskolin, triplicate | 1,600 tested, 26% active | inhibition, % at 6.5 µM | shares compounds with MC4R antagonist | LANCE TR-FRET | AID 602193, 2012;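 active means mean inhibition over triplicates above the low-control well mean plus 3 SD, set per campaign, cut at about 13% in these data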;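 further: signal is single emission at 671 nm which falls as cellular cAMP rises; 0% = forskolin-stimulated wells and 100% = buffer without forskolin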
MC4R cAMP antag = MC4R cAMP antagonists, retest, confirmation, cell-based, TR-FRET | AID 602195, 2012 | inhibition, % at 6.5 µM | shares compounds with MC4R antagonist | MC4R-expressing cells, MTII-stimulated cAMP | 1,600 tested, 27% active; in the data active means inhibition above about 29%;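 further: 0% = agonist stimulated wells alone and 100% = agonist stimulated wells plus saturating reference antagonist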
Numbers without * were called inactive; i = inactive; ? = inconclusive; / = no result shown.

SMILES	EBI2 block	MC4R ag barr	MC4R antagonist	Myeloid diff MLP	Granule exo inh	cAMP nonselect	MC4R cAMP antag
c1ccc(-c2ncc(-c3ccn[nH]3)s2)cc1	-5	-1	4	/	-3	/	/
O=C(C1=C(O)C(=O)N(CCc2ccccc2)C1c1ccncc1)c1cc2ccccc2o1 (centres undefined)	-1	0	12	i	-2	/	/
CC(=O)Oc1ccc2nc(-c3ccco3)oc(=O)c2c1	4	0	34*	i	16	13	39*
Cc1cccc(CS(=O)(=O)c2ncc(Cl)c(C(=O)NCc3ccc4c(c3)OCO4)n2)c1	17	-3	33*	i	64*	10	25
CCOC(=O)C1=C(C)C2C3C(=O)N(c4ccccc4C)C(=O)C3C1(C)C1C(=O)N(c3ccccc3C)C(=O)C21 (centres undefined)	-9	-1	31*	i	-2	0	-13
CC(C)(C)OC(=O)[C@H](Cc1ccccc1)NC(=O)c1nc[nH]c1C(=O)NC1CCN(C(=O)OC(C)(C)C)CC1	5	5	37*	i	8	7	5
CCN(CC)CCNC(=O)c1ccc(NC(=O)c2ccc(C(=O)c3ccccc3)cc2)cc1	-8	-3	-9	i	-1	/	/
Cc1c(Cl)cccc1N1C(=O)C(N2C(=O)c3cccc([N+](=O)[O-])c3C2=O)C1c1cccs1 (centres undefined)	48*	-4	35*	i	4	-6	-4
Oc1cccc(/C=N/Nc2cc(N3CCCC3)nc(N3CCCC3)n2)c1	39	2	2	i	51	/	/
COc1ccc(C(C(=O)NC(C)(C)C)N(C(=O)CCC(=O)Nc2cc(C)on2)c2cc(C)cc(C)c2)cc1 (centres undefined)	7	-1	1	i	7	/	/
Cc1cccc2cc(C#N)c(SCC(=O)NCc3cccs3)nc12	-4	3	39*	i	-1	41*	80*
COc1ccc(NC(=O)c2cc(-c3ccc(F)cc3OC)n[nH]2)c(OC)c1	-15	1	30*	i	-1	4	4
COc1ccc(CCNC(=O)CSCC(=O)Nc2cc(S(C)(=O)=O)ccc2Cl)cc1	0	-1	5	i	2	/	/
Cc1cc(-c2ccn[nH]2)c(C)s1	-7	-2	3	i	0	/	/
COc1ccc(C2Nc3ccccc3C(=O)N2c2ccccc2)cc1CSc1ccccn1 (centres undefined)	8	-1	18	i	-4	/	/
CCCCNc1c(-c2ccc(OC)c(Sc3ccc(OC)cc3)c2)nc2ccccn12	-75	5	46*	i	4	7	28
COc1ccc(CCNC2=C(Cl)C(=O)N(CCc3ccc(OC)c(OC)c3)C2=O)cc1OC	-8	0	31*	i	1	5	16
O=C(CCC1CCCC1)Nc1cccc(Cc2ccncc2)c1	0	1	33*	i	-1	-3	-14
S=C(NCCc1ccccc1)Nc1ccc(Br)cn1	18	-2	-5	i	-1	/	/
C(=C\c1ccccc1)/CSc1nnc(-c2ccccc2)n1Cc1ccco1	22	-3	-25	?	15	/	/
Cc1cccc(C)c1OCC(=O)N/N=C/c1cccnc1	-2	2	17	i	-1	/	/
C=CC(=O)N1C/C(=C/c2ccc(F)cc2)C(=O)/C(=C\c2ccc(F)cc2)C1	53*	-5	40*	?	94*	28*	22
